{
  "source": "ChEMBL document CHEMBL1909506",
  "about": "“Synthesis and anti-tumor activities of N'-benzylidene-2-(4-oxothieno[2,3-d]pyrimidin-3(4H)-yl)acetohydrazone derivatives” (Bioorg Med Chem Lett, 2011)",
  "key": {"MDA-MB-231 [1]": {"system": "MDA-MB-231", "assay": "Cytotoxicity against human MDA-MB-231 cells assessed as growth inhibition after 48 hrs by MTT assay", "assay_type": "functional, cell-based", "settings": "for IC50: MDA-MB-231, 48 h", "summary_of_the_method": "(§1)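 Dose-response MTT assay, 48 h exposure. Compounds run at multiple concentrations; IC50 taken as the concentration giving 50% growth inhibition. HEK-293T (human embryonic kidney cells transformed with adenovirus 5 DNA and SV40 large T-antigen) served as the normal-cell model.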"}, "HeLa [2]": {"system": "HeLa", "assay": "Cytotoxicity against human HeLa cells assessed as growth inhibition at 20 uM after 48 hrs by MTT assay", "assay_type": "functional", "settings": "read-out: GI", "summary_of_the_method": "(§2)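 Single-concentration screen at 20 µM. Cell growth inhibition read by standard MTT assay after 48 h treatment and expressed as inhibition ratio.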"}, "HeLa [3]": {"system": "HeLa", "assay": "Induction of apoptosis in human HeLa cells assessed as sub-diploid DNA content at 20 uM after 24 hrs using PI staining by flow cytometry (reference value: 6%)", "assay_type": "functional"}, "A549 [4]": {"system": "A549", "assay": "Cytotoxicity against human A549 cells assessed as growth inhibition after 48 hrs by MTT assay", "assay_type": "functional, cell-based", "settings": "for IC50: A549, 48 h", "summary_of_the_method": "as §1"}, "A549 [5]": {"system": "A549", "assay": "Cytotoxicity against human A549 cells assessed as growth inhibition at 20 uM after 48 hrs by MTT assay", "assay_type": "functional", "settings": "for inhibition of growth at 20 µM: A549, 48 h, read-out: GI", "summary_of_the_method": "as §2"}, "MDA-MB-231 [6]": {"system": "MDA-MB-231", "assay": "Cytotoxicity against human MDA-MB-231 cells assessed as growth inhibition at 20 uM after 48 hrs by MTT assay", "assay_type": "functional", "settings": "MDA-MB-231, 48 h, read-out: GI", "summary_of_the_method": "as §2"}, "HeLa [7]": {"system": "HeLa", "assay": "Induction of apoptosis in human HeLa cells assessed as increase in level of cleaved PARP at 20 uM after 12 hrs by immunoblotting", "assay_type": "functional, cell-based"}, "HEK-293T": {"system": "HEK-293T", "assay": "Cytotoxicity against human HEK293T cells assessed as growth inhibition after 48 hrs by MTT assay", "assay_type": "cell-based", "summary_of_the_method": "as §1"}, "[8]": {"target": "Induced myeloid leukemia cell differentiation protein Mcl-1 (Homo sapiens) (UniProt Q07820)", "assay": "Inhibition of mouse/human MCL1 expressed in Escherichia coli BL21 at 1 uM to 50 uM using FAM-labeled Bid-BH3 as tracer by fluorescence polarization assay"}, "HeLa [9]": {"system": "HeLa", "assay": "Cytotoxicity against human HeLa cells assessed as growth inhibition after 48 hrs by MTT assay", "assay_type": "functional, cell-based", "summary_of_the_method": "as §1"}, "HeLa [10]": {"system": "HeLa", "assay": "Induction of apoptosis in human HeLa cells assessed as increase in level of cleaved caspase-3 at 20 uM after 12 hrs by immunoblotting", "assay_type": "functional, cell-based"}, "HeLa [11]": {"system": "HeLa", "assay": "Induction of apoptosis in human HeLa cells at 20 uM after 24 hrs using PI staining by flow cytometry relative to control", "assay_type": "functional"}, "[12]": {"target": "Induced myeloid leukemia cell differentiation protein Mcl-1 (Homo sapiens) (UniProt Q07820)", "assay": "Inhibition of mouse/human MCL1 expressed in Escherichia coli BL21 at 50 uM using FAM-labeled Bid-BH3 as tracer by fluorescence polarization assay"}},
  "note": "Activity calls are given as the source filed them. The calls are words filed in the database; no cut-off is given here.",
  "data": [
    {"smiles": "O=C(Cn1cnc2scc(-c3ccc(Cl)cc3)c2c1=O)N/N=C/c1ccc(Cl)c([N+](=O)[O-])c1", "values": [
      {"measurement": "growth inhibition (GI)", "setting": "MDA-MB-231 [1]", "result": "Dose-dependent effect"},
      {"measurement": "IC50", "setting": "MDA-MB-231 [1]", "result": 32, "unit": "µM"},
      {"measurement": "inhibition of growth at 20 µM", "setting": "HeLa [2]", "result": 74, "unit": "%"},
      {"measurement": "Activity", "setting": "HeLa [3]", "result": 22, "unit": "%"},
      {"measurement": "growth inhibition (GI)", "setting": "A549 [4]", "result": "Dose-dependent effect"},
      {"measurement": "IC50", "setting": "A549 [4]", "result": 20, "unit": "µM"},
      {"measurement": "inhibition of growth at 20 µM", "setting": "A549 [5]", "result": 58, "unit": "%"},
      {"measurement": "inhibition of growth at 20 µM", "setting": "MDA-MB-231 [6]", "result": 78, "unit": "%"},
      {"measurement": "Activity", "setting": "HeLa [7]", "result": "Active"},
      {"measurement": "IC50", "setting": "HEK-293T", "result": "> 50", "unit": "µM"},
      {"measurement": "inhibition", "setting": "[8]", "result": "inactive"},
      {"measurement": "IC50", "setting": "HeLa [9]", "result": 11, "unit": "µM"},
      {"measurement": "growth inhibition (GI)", "setting": "HeLa [9]", "result": "Dose-dependent effect"},
      {"measurement": "Activity", "setting": "HeLa [10]", "result": "Active"}
    ]},
    {"smiles": "O=C(Cn1cnc2sc3c(c2c1=O)CCCCC3)N/N=C/c1ccc(Cl)c([N+](=O)[O-])c1", "values": [
      {"measurement": "IC50", "setting": "MDA-MB-231 [1]", "result": 23, "unit": "µM"},
      {"measurement": "inhibition of growth at 20 µM", "setting": "HeLa [2]", "result": 96, "unit": "%"},
      {"measurement": "IC50", "setting": "A549 [4]", "result": "> 50", "unit": "µM"},
      {"measurement": "growth inhibition (GI)", "setting": "A549 [5]", "result": "inactive"},
      {"measurement": "inhibition of growth at 20 µM", "setting": "MDA-MB-231 [6]", "result": 66, "unit": "%"},
      {"measurement": "IC50", "setting": "HEK-293T", "result": "> 50", "unit": "µM"},
      {"measurement": "inhibition", "setting": "[8]", "result": "inactive"},
      {"measurement": "IC50", "setting": "HeLa [9]", "result": 6, "unit": "µM"},
      {"measurement": "Activity", "setting": "HeLa [11]", "result": 6, "unit": "%"}
    ]},
    {"smiles": "Cc1cc(-c2csc3ncn(CC(=O)N/N=C/c4ccc(Cl)c(F)c4)c(=O)c23)ccc1Cl", "values": [
      {"measurement": "growth inhibition (GI)", "setting": "MDA-MB-231 [1]", "result": "Dose-dependent effect"},
      {"measurement": "IC50", "setting": "MDA-MB-231 [1]", "result": 16, "unit": "µM"},
      {"measurement": "inhibition of growth at 20 µM", "setting": "HeLa [2]", "result": 52, "unit": "%"},
      {"measurement": "Activity", "setting": "HeLa [3]", "result": 27, "unit": "%"},
      {"measurement": "growth inhibition (GI)", "setting": "A549 [4]", "result": "Dose-dependent effect"},
      {"measurement": "IC50", "setting": "A549 [4]", "result": 17, "unit": "µM"},
      {"measurement": "inhibition of growth at 20 µM", "setting": "A549 [5]", "result": 51, "unit": "%"},
      {"measurement": "inhibition of growth at 20 µM", "setting": "MDA-MB-231 [6]", "result": 74, "unit": "%"},
      {"measurement": "Activity", "setting": "HeLa [7]", "result": "Active"},
      {"measurement": "IC50", "setting": "HEK-293T", "result": "> 50", "unit": "µM"},
      {"measurement": "inhibition", "setting": "[8]", "result": "inactive"},
      {"measurement": "IC50", "setting": "HeLa [9]", "result": 15, "unit": "µM"},
      {"measurement": "growth inhibition (GI)", "setting": "HeLa [9]", "result": "Dose-dependent effect"},
      {"measurement": "inhibition", "setting": "[12]", "result": 40, "unit": "%"},
      {"measurement": "Activity", "setting": "HeLa [10]", "result": "Active"}
    ]},
    {"smiles": "O=C(Cn1cnc2scc(-c3ccccc3)c2c1=O)N/N=C/c1ccc(Cl)c([N+](=O)[O-])c1", "values": [
      {"measurement": "growth inhibition (GI)", "setting": "MDA-MB-231 [1]", "result": "Dose-dependent effect"},
      {"measurement": "IC50", "setting": "MDA-MB-231 [1]", "result": 20, "unit": "µM"},
      {"measurement": "inhibition of growth at 20 µM", "setting": "HeLa [2]", "result": 64, "unit": "%"},
      {"measurement": "growth inhibition (GI)", "setting": "A549 [4]", "result": "Dose-dependent effect"},
      {"measurement": "IC50", "setting": "A549 [4]", "result": 16, "unit": "µM"},
      {"measurement": "inhibition of growth at 20 µM", "setting": "A549 [5]", "result": 66, "unit": "%"},
      {"measurement": "inhibition of growth at 20 µM", "setting": "MDA-MB-231 [6]", "result": 29, "unit": "%"},
      {"measurement": "IC50", "setting": "HEK-293T", "result": "> 50", "unit": "µM"},
      {"measurement": "inhibition", "setting": "[8]", "result": "inactive"},
      {"measurement": "IC50", "setting": "HeLa [9]", "result": 11, "unit": "µM"},
      {"measurement": "growth inhibition (GI)", "setting": "HeLa [9]", "result": "Dose-dependent effect"},
      {"measurement": "Activity", "setting": "HeLa [11]", "result": 8, "unit": "%"}
    ]}
  ]
}
